Results taken from ChEMBL document CHEMBL1153467, “Synthesis and biological evaluation of imidazole derivatives as novel NOP/ORL1 receptor antagonists: exploration and optimization of alternative pyrazole structure” (Bioorg Med Chem Lett, 2009).

Biological target: T1, Nociceptin receptor (Homo sapiens, UniProt P41146)
T1 sequence (P41146 whole entry): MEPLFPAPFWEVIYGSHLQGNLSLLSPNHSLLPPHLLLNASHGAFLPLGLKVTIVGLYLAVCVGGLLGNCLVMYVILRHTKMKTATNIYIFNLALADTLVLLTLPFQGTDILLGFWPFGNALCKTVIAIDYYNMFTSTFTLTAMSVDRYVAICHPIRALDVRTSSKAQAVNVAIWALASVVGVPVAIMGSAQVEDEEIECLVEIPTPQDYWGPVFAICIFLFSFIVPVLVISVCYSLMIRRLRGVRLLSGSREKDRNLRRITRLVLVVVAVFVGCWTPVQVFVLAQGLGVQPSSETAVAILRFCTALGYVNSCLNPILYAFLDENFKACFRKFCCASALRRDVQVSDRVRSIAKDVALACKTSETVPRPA
Experiment: Displacement of [125I]Tyr14-nociceptin from human ORL1 receptor expressed in CHO cells
Type: cell-based
Details: not given
Summary of the method: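 Competition binding to human ORL1 receptors transfected into CHO cells, with [¹²⁵I][Tyr¹⁴]nociceptin as radioligand; values given as IC₅₀.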
Work on Cc1c(CNC2CCCC2)nc(-c2ccc(Cl)cc2Cl)n1-c1ccc(Cl)cc1 yielded an IC50 of 28 nM. Clc1ccc(-c2c(-c3ccc(Cl)cc3Cl)nc(CNC3CCCC3)n2C2CCCC2)cc1 showed an IC50 greater than 1000 nM. For CC(C)n1c(CNC2CCCC2)nc(-c2ccc(Cl)cc2Cl)c1-c1ccc(Cl)cc1, the IC50 was 33 nM. For Clc1ccc(-c2cc(CNC3CCCC3)nn2-c2ccc(Cl)cc2Cl)cc1, the IC50 was 130 nM. Compound CC(C)Cn1c(CNC2CCCC2)nc(-c2ccc(Cl)cc2Cl)c1-c1ccc(Cl)cc1 has an IC50 of 540 nM. COCCc1nc(CN[C@H]2CC[C@@H](F)C2)n(C(C)C)c1-c1ccc(Cl)cc1 gave an IC50 of 7.6 nM. Work on Cc1ccc(-n2c(-c3ncccc3Cl)nc(CN[C@H]3CC[C@@H](F)C3)c2C(C)C)cn1 yielded an IC50 of 1.4 nM. For CC(C)(C)n1c(CNC2CCCC2)nc(-c2ccc(Cl)cc2Cl)c1-c1ccc(Cl)cc1, the IC50 was greater than 1000 nM. Compound Clc1ccc(-c2c(-c3ccc(Cl)cc3Cl)nc(CNC3CCCC3)n2C2CC2)cc1 has an IC50 of 190 nM. Work on FCC(CF)n1c(CNC2CCCC2)nc(-c2ccc(Cl)cc2Cl)c1-c1ccc(Cl)cc1 yielded an IC50 of 96 nM. Work on CCC(CC)n1c(CNC2CCCC2)nc(-c2ccc(Cl)cc2Cl)c1-c1ccc(Cl)cc1 yielded an IC50 of 160 nM. Cc1nn(-c2ccccc2)c(C)c1CNC1CCCC1 gave an IC50 greater than 1000 nM. Work on Clc1ccc(-c2nc(CNC3CCCC3)cn2-c2ccc(Cl)cc2Cl)cc1 yielded an IC50 of 620 nM. In the case of Cc1c(CNC2CCCC2)oc(-c2ccc(Cl)cc2Cl)c1-c1ccc(Cl)cc1, the IC50 is reported as greater than 1000 nM. Clc1ccc(-c2nc(CNC3CCCC3)nn2-c2ccc(Cl)cc2Cl)cc1 gave an IC50 greater than 1000 nM. For Clc1ccc(-c2c(-c3ccc(Cl)cc3Cl)nc(CNC3CCCC3)n2C2CCCCC2)cc1, the IC50 was greater than 1000 nM. With Clc1ccc(-c2oc(CNC3CCCC3)nc2-c2ccc(Cl)cc2Cl)cc1 the IC50 was greater than 1000 nM. Clc1ccc(-c2sc(CNC3CCCC3)nc2-c2ccc(Cl)cc2Cl)cc1 gave an IC50 greater than 1000 nM. In the case of FCCn1c(CNC2CCCC2)nc(-c2ccc(Cl)cc2Cl)c1-c1ccc(Cl)cc1, the IC50 is reported as 160 nM. CCc1c(CN[C@H]2CC[C@@H](F)C2)nc(-c2ncccc2Cl)n1-c1ccc(C)nc1 gave an IC50 of 3.2 nM. Compound Cc1nc(CNC2CCCC2)n(C(C)C)c1-c1ccc(Cl)cc1 has an IC50 of 11 nM. Compound FC(F)Cn1c(CNC2CCCC2)nc(-c2ccc(Cl)cc2Cl)c1-c1ccc(Cl)cc1 has an IC50 of 500 nM. FC(F)(F)Cn1c(CNC2CCCC2)nc(-c2ccc(Cl)cc2Cl)c1-c1ccc(Cl)cc1 showed an IC50 greater than 1000 nM. With Cc1c(CNC2CCCC2)cc(-c2ccc(Cl)cc2Cl)n1-c1ccc(Cl)cc1 the IC50 was 200 nM. For Cc1ccc(-n2c(-c3ncccc3Cl)nc(CNC3CCCC3)c2C(C)C)cn1, the IC50 was 4.7 nM. Work on Cn1c(CNC2CCCC2)nc(-c2ccc(Cl)cc2)c1-c1ccc(Cl)cc1Cl yielded an IC50 of 850 nM. Cn1c(CNC2CCCC2)nc(-c2ccc(Cl)cc2Cl)c1-c1ccc(Cl)cc1 gave an IC50 of 520 nM. CCn1c(CNC2CCCC2)nc(-c2ccc(Cl)cc2Cl)c1-c1ccc(Cl)cc1 showed an IC50 of 160 nM. Work on Cc1nc(CN[C@H]2CC[C@@H](F)C2)c(C(C)C)n1-c1cc(F)cc(F)c1 yielded an IC50 of 8.6 nM. Compound Cc1ccc(-n2c(-c3ncccc3Cl)nc(CN[C@H]3CC[C@@H](F)C3)c2C)cn1 has an IC50 of 9.1 nM. Work on Clc1ccc(-c2c(-c3ccc(Cl)cc3Cl)nc(CNC3CCCC3)n2C2CCC2)cc1 yielded an IC50 of 530 nM. In the case of Cn1c(CNC2CCCC2)nnc1-c1cc(F)cc(F)c1, the IC50 is reported as greater than 1000 nM. Cc1c(CNC2CCCC2)nnn1-c1ccc(F)c(F)c1 gave an IC50 greater than 1000 nM. In the case of Cc1ccc(-n2c(-c3ncccc3Cl)nc(CNC3CCCC3)c2C)cn1, the IC50 is reported as 26 nM.

Biological target: T1, Nociceptin receptor
Experiment: Displacement of [125I]Tyr14-nociceptin from human ORL1 receptor expressed in CHO cells at 1 uM
Type: cell-based
Details: not given
Summary of the method: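 Same radioligand displacement at human ORL1 in CHO cells ([¹²⁵I][Tyr¹⁴]nociceptin), but reported as % inhibition of binding at a single 1 μM test concentration.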
Clc1ccc(-c2c(-c3ccc(Cl)cc3Cl)nc(CNC3CCCC3)n2C2CCCC2)cc1 gave an inhibition of 43%. Work on CC(C)(C)n1c(CNC2CCCC2)nc(-c2ccc(Cl)cc2Cl)c1-c1ccc(Cl)cc1 yielded an inhibition of 26%. Compound Cc1nn(-c2ccccc2)c(C)c1CNC1CCCC1 has an inhibition of 44%. In the case of Cc1c(CNC2CCCC2)oc(-c2ccc(Cl)cc2Cl)c1-c1ccc(Cl)cc1, the inhibition is reported as 25%. Clc1ccc(-c2nc(CNC3CCCC3)nn2-c2ccc(Cl)cc2Cl)cc1 gave an inhibition of 48%. Work on Clc1ccc(-c2c(-c3ccc(Cl)cc3Cl)nc(CNC3CCCC3)n2C2CCCCC2)cc1 yielded an inhibition of 48%. Work on Clc1ccc(-c2oc(CNC3CCCC3)nc2-c2ccc(Cl)cc2Cl)cc1 yielded an inhibition of 28%. Work on Clc1ccc(-c2sc(CNC3CCCC3)nc2-c2ccc(Cl)cc2Cl)cc1 yielded an inhibition of 7%. FC(F)(F)Cn1c(CNC2CCCC2)nc(-c2ccc(Cl)cc2Cl)c1-c1ccc(Cl)cc1 gave an inhibition of 32%. Cn1c(CNC2CCCC2)nnc1-c1cc(F)cc(F)c1 gave an inhibition of 19%. Work on Cc1c(CNC2CCCC2)nnn1-c1ccc(F)c(F)c1 yielded an inhibition of 40%.

Biological target: T1, Nociceptin receptor
Experiment: Antagonist activity at human cloned ORL1 receptor expressed in CHO cells assessed as inhibition of nociceptin/orphanin FQ-stimulated [35S]GTPgammaS binding
Type: functional, cell-based
Details: not given
Summary of the method: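 Functional antagonism measured by stimulation of [³⁵S]GTPγS binding to membranes from CHO cells expressing ORL1, run per an earlier published protocol.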
Work on COCCc1nc(CN[C@H]2CC[C@@H](F)C2)n(C(C)C)c1-c1ccc(Cl)cc1 yielded an IC50 of 5.6 nM. Cc1ccc(-n2c(-c3ncccc3Cl)nc(CN[C@H]3CC[C@@H](F)C3)c2C(C)C)cn1 gave an IC50 of 2.3 nM. Work on CCc1c(CN[C@H]2CC[C@@H](F)C2)nc(-c2ncccc2Cl)n1-c1ccc(C)nc1 yielded an IC50 of 2.3 nM. For Cc1ccc(-n2c(-c3ncccc3Cl)nc(CNC3CCCC3)c2C(C)C)cn1, the IC50 was 9.6 nM. Cc1nc(CN[C@H]2CC[C@@H](F)C2)c(C(C)C)n1-c1cc(F)cc(F)c1 showed an IC50 of 4.5 nM. Cc1ccc(-n2c(-c3ncccc3Cl)nc(CN[C@H]3CC[C@@H](F)C3)c2C)cn1 showed an IC50 of 3.7 nM.

Biological target: Voltage-gated inwardly rectifying potassium channel KCNH2 (Homo sapiens, UniProt Q12809)
Sequence (Q12809 whole entry): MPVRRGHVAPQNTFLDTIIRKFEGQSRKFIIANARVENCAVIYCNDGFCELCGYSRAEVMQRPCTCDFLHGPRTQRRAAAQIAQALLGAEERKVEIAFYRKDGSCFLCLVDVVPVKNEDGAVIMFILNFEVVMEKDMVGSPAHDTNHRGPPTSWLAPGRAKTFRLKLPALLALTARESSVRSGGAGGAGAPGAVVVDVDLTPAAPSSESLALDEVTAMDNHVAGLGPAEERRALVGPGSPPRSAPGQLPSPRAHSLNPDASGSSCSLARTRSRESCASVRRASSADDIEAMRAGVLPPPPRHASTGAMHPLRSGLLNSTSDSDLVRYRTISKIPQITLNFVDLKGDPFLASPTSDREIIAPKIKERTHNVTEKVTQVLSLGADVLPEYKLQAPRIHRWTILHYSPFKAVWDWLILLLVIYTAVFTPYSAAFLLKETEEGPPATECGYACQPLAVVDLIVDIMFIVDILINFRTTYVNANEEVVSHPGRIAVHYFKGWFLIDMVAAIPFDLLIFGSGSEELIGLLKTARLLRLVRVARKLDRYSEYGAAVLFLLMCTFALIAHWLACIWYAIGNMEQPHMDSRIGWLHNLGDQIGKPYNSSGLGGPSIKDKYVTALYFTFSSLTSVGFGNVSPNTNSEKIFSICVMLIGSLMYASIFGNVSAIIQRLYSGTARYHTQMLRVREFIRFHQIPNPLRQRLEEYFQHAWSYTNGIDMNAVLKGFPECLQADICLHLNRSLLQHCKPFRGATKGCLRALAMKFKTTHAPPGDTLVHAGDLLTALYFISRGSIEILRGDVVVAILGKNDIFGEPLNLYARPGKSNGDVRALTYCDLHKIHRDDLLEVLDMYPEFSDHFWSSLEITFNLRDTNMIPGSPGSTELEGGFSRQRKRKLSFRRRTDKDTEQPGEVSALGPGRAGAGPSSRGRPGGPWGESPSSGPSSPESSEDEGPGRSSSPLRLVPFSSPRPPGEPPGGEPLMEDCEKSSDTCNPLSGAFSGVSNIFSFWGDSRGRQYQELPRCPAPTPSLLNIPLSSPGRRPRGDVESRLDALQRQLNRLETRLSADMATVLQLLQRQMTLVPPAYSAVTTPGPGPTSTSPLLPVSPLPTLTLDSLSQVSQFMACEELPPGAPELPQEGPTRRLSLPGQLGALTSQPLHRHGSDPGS
Experiment: Displacement of [35S]MK499 from human ERG expressed in HEK293 cells overexpressing Ikr channel protein
Type: cell-based
Details: not given
Cc1ccc(-n2c(-c3ncccc3Cl)nc(CN[C@H]3CC[C@@H](F)C3)c2C(C)C)cn1 showed an IC50 of 15000 nM. For CCc1c(CN[C@H]2CC[C@@H](F)C2)nc(-c2ncccc2Cl)n1-c1ccc(C)nc1, the IC50 was 15000 nM. Work on Cc1nc(CNC2CCCC2)n(C(C)C)c1-c1ccc(Cl)cc1 yielded an IC50 of 3200 nM. Work on Cc1ccc(-n2c(-c3ncccc3Cl)nc(CNC3CCCC3)c2C(C)C)cn1 yielded an IC50 of 9900 nM. With Cc1nc(CN[C@H]2CC[C@@H](F)C2)c(C(C)C)n1-c1cc(F)cc(F)c1 the IC50 was 34000 nM.

System: MDR1 (human)
Experiment: Apparent permeability across pig L-MDR1 cells overexpressing human MDR1
Type: ADME, cell-based, Sus scrofa
Details: LLC-PK1
Summary of the method: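 P-gp transporter efflux assay: apparent permeability (Papp) reported in 10⁻⁶ cm/s; efflux expressed as the B–A/A–B ratio, with ratio accuracy considered compromised when Papp <10.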
For COCCc1nc(CN[C@H]2CC[C@@H](F)C2)n(C(C)C)c1-c1ccc(Cl)cc1, the Papp was 28.6 ×10⁻⁶ cm/s. Work on Cc1ccc(-n2c(-c3ncccc3Cl)nc(CN[C@H]3CC[C@@H](F)C3)c2C(C)C)cn1 yielded a Papp of 24.1 ×10⁻⁶ cm/s. Work on CCc1c(CN[C@H]2CC[C@@H](F)C2)nc(-c2ncccc2Cl)n1-c1ccc(C)nc1 yielded a Papp of 20.6 ×10⁻⁶ cm/s. Cc1nc(CNC2CCCC2)n(C(C)C)c1-c1ccc(Cl)cc1 showed a Papp of 18.2 ×10⁻⁶ cm/s. In the case of Cc1ccc(-n2c(-c3ncccc3Cl)nc(CNC3CCCC3)c2C(C)C)cn1, the Papp is reported as 25 ×10⁻⁶ cm/s. Work on Cc1nc(CN[C@H]2CC[C@@H](F)C2)c(C(C)C)n1-c1cc(F)cc(F)c1 yielded a Papp of 34 ×10⁻⁶ cm/s. In the case of Cc1ccc(-n2c(-c3ncccc3Cl)nc(CN[C@H]3CC[C@@H](F)C3)c2C)cn1, the Papp is reported as 16.8 ×10⁻⁶ cm/s.

System: not listed separately
Experiment: Metabolic stability in human liver microsomes at 1 uM after 30 mins
Type: ADME, Microsome
Details: read-out: Stability
Summary of the method: (§1)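 Parent compound at 1 μM was incubated with human or rat liver microsomes (0.25 mg protein/ml) for 30 min at 37 °C; stability was read out as % parent remaining.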
With CCc1c(CN[C@H]2CC[C@@H](F)C2)nc(-c2ncccc2Cl)n1-c1ccc(C)nc1 the remaining at 0.5 h, 1 µM was 85%.

System: not listed separately
Experiment: Metabolic stability in rat liver microsomes at 1 uM after 30 mins
Type: ADME, Microsome
Details: read-out: Stability
Summary of the method: as §1
Work on CCc1c(CN[C@H]2CC[C@@H](F)C2)nc(-c2ncccc2Cl)n1-c1ccc(C)nc1 yielded a remaining at 0.5 h, 1 µM of 82%.

System: not listed separately
Experiment: Clearance in rat at 1 mg/kg, iv
Type: ADME, organism-based
Design: dose 1 mg/kg, route intravenous
Details: in vivo
For CCc1c(CN[C@H]2CC[C@@H](F)C2)nc(-c2ncccc2Cl)n1-c1ccc(C)nc1, the clearance was 114 mL/min/kg.

System: not listed separately
Experiment: Half life in rat at 1 mg/kg, iv
Type: ADME, organism-based
Design: dose 1 mg/kg, route intravenous
Details: in vivo
Compound CCc1c(CN[C@H]2CC[C@@H](F)C2)nc(-c2ncccc2Cl)n1-c1ccc(C)nc1 has a half-life of 30 min.

System: not listed separately
Experiment: Oral bioavailability in rat at 3 mg/kg
Type: ADME, organism-based
Details: in vivo
Compound CCc1c(CN[C@H]2CC[C@@H](F)C2)nc(-c2ncccc2Cl)n1-c1ccc(C)nc1 has a bioavailability of 10%.

System: not listed separately
Experiment: Efflux ratio of permeability from basolateral to apical side over apical to basolateral side in pig L-MDR1 cells overexpressing human MDR1
Details: not given
In the case of Cc1ccc(-n2c(-c3ncccc3Cl)nc(CN[C@H]3CC[C@@H](F)C3)c2C(C)C)cn1, the Ratio is reported as 21.8. For CCc1c(CN[C@H]2CC[C@@H](F)C2)nc(-c2ncccc2Cl)n1-c1ccc(C)nc1, the Ratio was 19.7. Compound Cc1nc(CNC2CCCC2)n(C(C)C)c1-c1ccc(Cl)cc1 has a Ratio of 1. Cc1ccc(-n2c(-c3ncccc3Cl)nc(CNC3CCCC3)c2C(C)C)cn1 showed a Ratio of 22.9. With Cc1nc(CN[C@H]2CC[C@@H](F)C2)c(C(C)C)n1-c1cc(F)cc(F)c1 the Ratio was 3.2.
